CHO-K1 Ca antag = nonselective inhibitor or artifact in parental CHO-K1 cells. ATP-induced calcium, Fluo-8 fluorescence. inhibition, % at 3 µM. 360,000 compounds, 0.6% hits;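 active = inhibition above a per-plate cutoff, the plate's mean sample inhibition plus 3 SD, cut at about 24% in these data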;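 also: 0% = DMSO plus EC80 ATP and 100% = DMSO alone without ATP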
CHO-K1 Ca PAM = nonselective activator or artifact in parental CHO-K1 calcium assay | 360,000 compounds, 0.02% hits | ATP EC20, Fluo-8 calcium fluorescence; 0% at ATP EC20, 100% at ATP max | AID 602247 | activation, % at 3 µM;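 active = activation above the run cutoff, the mean activation of all test compounds plus 3 SD, cut at about 40% in these data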;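 also: peak over basal fluorescence ratio in a 140 s read after ATP addition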
OX1R antag-1 = blocks the human orexin 1 receptor. O43613. CHO/OX1R cells, Fluo-8 calcium fluorescence, orexin A. inhibition, % at 5 µM. 330,000 compounds, 0.43% hits. AID 434989;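 active = inhibition above its plate's threshold, mean inhibition of all tested compounds on the plate plus 3 SD, cut at about 37% in these data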;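 also: 0% = orexin A challenge wells and 100% = SB-334867-A antagonist wells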
Target sequence (O43613 whole entry, looked up): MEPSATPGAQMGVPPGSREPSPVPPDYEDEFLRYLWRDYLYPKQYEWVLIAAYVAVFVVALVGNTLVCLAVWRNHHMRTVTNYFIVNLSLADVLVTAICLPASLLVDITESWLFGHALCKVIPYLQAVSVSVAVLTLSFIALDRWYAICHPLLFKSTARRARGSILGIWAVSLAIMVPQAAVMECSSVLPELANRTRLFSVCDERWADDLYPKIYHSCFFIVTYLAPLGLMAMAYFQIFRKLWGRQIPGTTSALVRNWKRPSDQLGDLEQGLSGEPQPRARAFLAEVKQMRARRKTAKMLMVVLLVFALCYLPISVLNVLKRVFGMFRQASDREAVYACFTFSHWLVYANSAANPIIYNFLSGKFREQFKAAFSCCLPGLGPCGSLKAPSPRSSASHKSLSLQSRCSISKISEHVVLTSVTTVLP
OX1R antag-2 = OX1R (human) antagonism; 330,000 compounds, 1.8% hits; OX1R-expressing cells, FRET antagonist read-out; inhibition, % at 6.6 µM; in the data active = inhibition mostly above about 38%, no sharp cut-off; inactive = mostly below about 40%;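 also: 0% = agonist challenge alone and 100% = reference antagonist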
CHO parental Ca = counter-screen: ATP calcium response change in parental CHO cells | inhibition, % at 5.6 µM | AID 463079 | 330,000 compounds, 0.63% hits | parental CHO-K1, ATP-induced calcium, Fluo-8 fluorescence;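 active = inhibition above that plate's mean sample inhibition plus 3 SD, cut at about 26% in these data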;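 also: 0% = ATP-challenged DMSO wells and 100% = DMSO wells without ATP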
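Test system: untransfected parental CHO cell line. Compound: one dose, 5.6 µM nominal. Detection: intracellular calcium via Fluo-8 no-wash fluorescent dye. Measure: % inhibition. Benchmarks: ATP-challenged DMSO wells low, unchallenged DMSO wells high.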
M1 ag parental = M1 agonist counterscreen hit in parental CHO-K1 cells | Fluo-8 calcium fluorescence; scaled to maximal ATP response, vehicle zero | activation, % at 3 µM | 360,000 compounds, 0.48% hits | AID 602248; in the data active = activation above about 15%;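 also: untransfected CHO-K1 host cells lacking M1 receptor as counterscreen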
* marks the source's active call; other numbers are inactive results; x = no result given. An excerpt weighted towards active compounds, which were near 2.9% of everything screened.

SMILES | CHO-K1 Ca antag | CHO-K1 Ca PAM | OX1R antag-1 | OX1R antag-2 | CHO parental Ca | M1 ag parental
Cc1sc2ncn(CC(=O)NCC3COc4ccccc4O3)c(=O)c2c1S(=O)(=O)N1CCCCC1 (centres undefined) | 19 | -14 | -34 | 31 | -24 | 0
CCOC(=O)C1=C(CCc2ccccc2)NC(=O)NC1c1cccc([N+](=O)[O-])c1 (centres undefined) | -19 | 9 | -10 | 26 | -11 | 0
Cc1ccc(C(=O)O)cc1-c1ccc(/C=C2\SC(=O)N(CC(=O)Nc3ccccc3)C2=O)o1 | 5 | 7 | -18 | 15 | -7 | 0
N#CC(C#N)=C(Nc1ccc(F)cc1)SCc1cccc(Br)c1 | 26* | 16 | 36 | 56 | 70* | 10
CC(=O)C1=CCC(c2ccccc2Cl)N(S(=O)(=O)c2ccc(C)cc2)C1 (centres undefined) | -2 | 16 | x | x | x | 2
O=C(C[n+]1ccc(-c2nnc3n2CCCCC3)cc1)c1ccc(Cl)cc1 | -13 | 20 | -27 | 15 | -12 | 0
CCOc1ccc(-c2c(C(=O)N/N=C/C3CC=CCC3)nnn2-c2nonc2N)cc1 (centres undefined) | -15 | 14 | -4 | 9 | -19 | 1
CCOC(=O)N1CCN(C(=O)CCN2C(=O)/C(=C\c3cccc(OC)c3)SC2=S)CC1 | -15 | 26 | -24 | 25 | -10 | 2
CC(=O)C(=Cc1ccc(-c2ccccc2)cc1)C(=O)c1ccccc1 | -11 | 6 | x | x | x | 1
Cc1ccn2cc(-c3cccc([N+](=O)[O-])c3)nc2c1 | -20 | 12 | -25 | 66* | -18 | -1
Cc1c(O)ccc(C(=O)COc2ccccc2F)c1O | 14 | 9 | 7 | 37* | 5 | 4
CCc1ccc(-c2cc(C)no2)cc1S(=O)(=O)NCCc1ccc(OC)c(OC)c1 | -19 | 17 | 7 | 43* | -13 | 5
COc1ccccc1OCCNC(=O)CN(c1cccc(C)c1)S(=O)(=O)c1ccccc1 | -5 | -20 | 17 | 72* | -25 | 3
COCCNC(=O)C(OC(=O)c1ccco1)c1ccccc1F (centres undefined) | -8 | 13 | 4 | 40 | 15 | 0
O=C(Nc1ccc([N+](=O)[O-])cc1Cl)c1cc(Cl)ccc1O | 2 | 13 | 33 | 68* | 29 | 7
OC[C@@H]1CN(Cc2ccc(F)cc2)C[C@H](n2cnc3c(N4CCCC4)ncnc32)O1 | -5 | 1 | x | x | x | 1
O=C(NCCN1CCOCC1)c1ccc(NS(=O)(=O)c2ccccc2)cc1 | -10 | 8 | -7 | 8 | -21 | 1
COc1cccc(-c2cc(C(=O)Nc3ccc(OC)c(OC)c3)no2)c1 | -7 | 15 | 20 | 84* | -17 | 5
O=C(/C=C\c1ccccc1[N+](=O)[O-])Nc1ccccc1 | -4 | 13 | -20 | 10 | -6 | 3
OCCNc1cc(Cl)ncn1 | -3 | -2 | -3 | 4 | -1 | 2
CCOCCCn1c(=NC(C)=O)c(C(=O)OCC)cc2c(=O)n3ccccc3nc21 | -7 | 7 | -7 | 59* | -2 | 0
COc1cc2sc3cc(NCc4ccc(C)o4)ccc3c(=O)c2cc1OC | -6 | 5 | 4 | 45* | -18 | 9
Cc1ccc(NC(=O)CN2CCN(C(=O)c3ccco3)CC2)cc1S(=O)(=O)N(C)C | -9 | 10 | x | x | x | 1
N#CC1=C(N)NC(SCc2ccc(Cl)cc2)=C(C#N)C12CCCCC2 | 23 | 1 | 54* | 25 | 47* | 9
O=C(O)Cn1c(SCCOc2ccccc2)nc2ccccc21 | -30 | 13 | 8 | 43* | -11 | 1
SMILES | CHO-K1 Ca antag | CHO-K1 Ca PAM | OX1R antag-1 | OX1R antag-2 | CHO parental Ca | M1 ag parental
Cc1ccc(O)c(C(=O)c2cc(C#N)c(=O)n(-c3nccs3)c2)c1 | 19 | -15 | 30 | 7 | 30 | 40*
Cn1ncc2c(Nc3ccc(Cl)cc3)ncnc21 | -12 | 4 | 8 | 6 | 12 | 3
CCOc1ccc(C(C)NC(=S)NCc2ccc(F)cc2)cc1 (centres undefined) | 1 | -5 | -10 | 14 | 0 | 23*
Cc1ccc(C)c(S(=O)(=O)N2CCN(C(=O)CCC(=O)c3cc(C)sc3C)CC2)c1 | -2 | -10 | -37 | 21 | -18 | 4
CCOC(=O)c1cnc(-n2nc(C)cc2C)nc1NC1CCCC1 | -18 | -10 | 59* | 14 | 43* | 12
O=C(Nc1ccc(-c2nc3ccccc3s2)cc1)C1=COCCO1 | -6 | 6 | 2 | 8 | 3 | 0
N#CC1=C(N)Oc2cc(N)ccc2C1c1cccnc1 (centres undefined) | 10 | -13 | -4 | 19 | 4 | 0
CC(=O)c1sc(Nc2ccccn2)nc1C | -16 | 16 | 7 | 73* | -4 | 0
O=C(c1ccccc1)c1ccc(-n2cnnc2)c([N+](=O)[O-])c1 | -20 | 5 | -3 | 18 | -6 | 22*
COc1ccc(NC(=O)CN(C)C(=O)CN2C(=O)c3ccc([N+](=O)[O-])cc3C2=O)cc1 | -9 | 10 | 0 | 61* | 7 | 1
COC(=O)c1ccc(-c2n[nH]c(=O)c3ccccc23)cc1 | 2 | 8 | -11 | 43* | 1 | 0
CCOC(=O)c1c(C)[nH]c(C)c1C(=O)COC(=O)c1cc2ccccc2cc1O | -4 | 18 | 0 | 72* | -14 | 3
CCN1C(=O)[C@H]2[C@@H](c3ccc(-c4ccc(Cl)c(Cl)c4)c(OC)c3)N3CCCC[C@@]3(C(=O)OC)[C@H]2C1=O | -1 | -4 | -37 | 8 | -27 | 1
Cn1nnc2cc(NC(=O)Nc3cccc(C(F)(F)F)c3)ccc21 | -3 | 18 | -17 | 14 | -11 | 4
COc1cc2sc3cc(NCc4ccc5c(c4)OCO5)ccc3c(=O)c2cc1OC | -14 | 20 | 1 | 50* | -1 | -1
CC(=O)N/C(=C/c1ccc([N+](=O)[O-])cc1)C(=O)O | 7 | 4 | -8 | 33 | -6 | 0
O=C(Nc1cccc([N+](=O)[O-])c1)c1ccc([N+](=O)[O-])o1 | -3 | 27 | x | x | x | 5
C=CCn1c(Sc2ncc([N+](=O)[O-])s2)n[nH]c1=O | -5 | -3 | 21 | 57* | 11 | 0
c1csc(CCNc2ncnc3sc4c(c23)CCC4)c1 | 18 | -12 | -26 | 59* | 58* | 7
C(=N\N1CCN(C(c2ccccc2)c2ccccc2)CC1)/c1ccc2c(c1)OCO2 | 24* | 8 | -4 | 13 | -6 | -1
CC(=O)N1CCN(c2ccc([N+](=O)[O-])c(NCC3CCCO3)c2)CC1 (centres undefined) | 14 | -4 | -9 | 79* | -14 | 0
CCN(CC)c1ccc(C=Nc2cccc(S(=O)(=O)N3CCOCC3)c2)c(O)c1 | -7 | 12 | -11 | 8 | -15 | 0
CCCC(=O)Nc1ccc(NC(=O)Cc2ccccc2)cn1 | 2 | 7 | -1 | 5 | 14 | 1

Screening results deposited in PubChem by The Scripps Research Institute Molecular Screening Center.
